pEC50: −log10 of the molar value. Calls of active or inactive are those of the source.
Assays:
[1] = Kinetic aqueous solubility of the compound in PBS at pH 7.4 after 2 hrs by LC-MS/MS analysis; format: physicochemical; settings: read-out: Kinetic_solubility
Summary of the method: (§1)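 Kinetic solubility from a 10 mM DMSO stock diluted 1:100 (1% DMSO, maximum detectable 0.1 mM) into PBS pH 7.4 or HCl-adjusted PBS at about pH 1.2. Incubated at 37 °C for 2 h in sealed glass vials, centrifuged at 10000 x g, 37 °C, 20 min, then LC-MS/MS.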

[2] = target: T1, Lipoprotein lipase (Bos taurus) (UniProt P11151); assay: Induction of bovine LPL stabilization using intralipid as substrate at 3.12 uM preincubated for 10 mins with human recombinant ANGPTL4 followed by substrate addition measured after 45 mins relative to control
T1 sequence (whole entry): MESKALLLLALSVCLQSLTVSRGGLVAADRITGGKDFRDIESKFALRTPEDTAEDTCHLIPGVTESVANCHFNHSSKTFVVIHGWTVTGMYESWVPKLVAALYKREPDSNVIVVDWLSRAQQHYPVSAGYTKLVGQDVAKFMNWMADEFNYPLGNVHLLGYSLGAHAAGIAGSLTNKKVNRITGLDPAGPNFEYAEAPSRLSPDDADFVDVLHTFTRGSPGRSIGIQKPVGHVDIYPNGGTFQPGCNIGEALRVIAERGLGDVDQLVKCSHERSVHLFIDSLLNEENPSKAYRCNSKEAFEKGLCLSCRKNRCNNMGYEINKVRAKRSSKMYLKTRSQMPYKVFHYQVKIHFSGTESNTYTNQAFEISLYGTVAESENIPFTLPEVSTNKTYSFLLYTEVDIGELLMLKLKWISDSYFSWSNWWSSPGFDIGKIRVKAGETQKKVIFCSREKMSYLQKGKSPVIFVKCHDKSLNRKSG
Summary of the method: (§2)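 Compound in DMSO in buffer (50 mM potassium phosphate pH 7.4, 0.15 M NaCl, 0.01% Triton X-100), with human ANGPTL4 N-terminal fragment (aa 26-184, 75 nM final) and bovine LPL (15 nM final). Preincubated 10 min at 25 °C with shaking. Stopped after 45 min with 2.5% Triton X-100, and NEFA measured enzymatically. Activity normalised between DMSO+LPL+ANGPTL4 (0%) and DMSO+LPL (100%).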

[3] = target: T1, Lipoprotein lipase (Bos taurus); assay: Induction of bovine LPL stabilization using intralipid as substrate at 6.25 uM preincubated for 10 mins with human recombinant ANGPTL4 followed by substrate addition measured after 45 mins relative to control; summary of the method: as §2
[4] = target: T1, Lipoprotein lipase (Bos taurus); assay: Induction of bovine LPL stabilization using intralipid as substrate at 12.5 uM preincubated for 10 mins with human recombinant ANGPTL4 followed by substrate addition measured after 45 mins relative to control; summary of the method: as §2
[5] = Apparent permeability across basolateral to apical side in human Caco2 cells at 10 uM after 15 to 60 mins; format: ADME, cell-based; settings: Caco-2
[6] = Fraction unbound in human plasma at 10 uM after 4 hrs by rapid equilibrium dialysis method; format: ADME, cell-free
Summary of the method: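 Rapid equilibrium dialysis of pooled human plasma from two male and two female non-smoking donors. Compound typically 10 μM final, dialysed against isotonic phosphate buffer pH 7.4 at 37 °C for 4 h with rapid rotation. Proteins precipitated with methanol containing warfarin internal standard, then both compartments analysed by LC-MS/MS.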

[7] = Stability of the compound in human plasma after 4 hrs at 37 degC by mass spectrometric analysis; format: ADME, cell-free; settings: read-out: Stability
Summary of the method: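 Plasma test solution (pooled human plasma, typically 10 μM compound) held at 37 °C for 4 h, matching the dialysis time. A reference sample was frozen immediately. Proteins precipitated with methanol containing warfarin, then LC-MS/MS. Stability expressed on a relative basis.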

[8] = Half life in human liver microsomes at 1 uM; format: ADME
Summary of the method: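 Pooled liver microsomes (0.5 mg/ml) with compound at 1 μM in 0.1 M phosphate buffer pH 7.4. Reaction started with NADPH 1 mM. Sampled at 0, 5, 15 and 40 min in duplicate, quenched with acetonitrile containing warfarin, then LC-MS/MS.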

[9] = Intrinsic clearance in human hepatocytes assessed per 10^6 cells at 1 uM after 10 to 60 mins by LC-MS/MS analysis in presence of NADPH; format: ADME, cell-based, Hepatocyte; settings: read-out: CLH
Summary of the method: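 Freshly isolated human hepatocytes (0.5 x 10⁶ cells/ml) in Williams medium E with compound at 1 μM. Reaction started by adding cells. Sampled at 0, 10, 30 and 60 min in duplicate, quenched with acetonitrile containing warfarin, then LC-MS/MS.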

Mus musculus = assay: Hypolipidemic activity in C57B16/J mouse assessed as reduction in plasma triglyceride level at 10 mg/kg, ip qd administered for 4 days followed by olive oil injection through oral gavage one hour post last dose measured at 180 mins; format: functional, organism-based
Summary of the method: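 Female C57B16/J mice, 8-9 weeks, about 18 g, n = 8/group. Given 10 mg/kg i.p. once daily for 4 days, 0.5 ml in PBS pH 7.4 with 3% DMSO and 0.2% Triton X-100. Fasted 8 h before the last dose, then 0.2 ml oral olive oil gavage 1 h after it. Tail-vein EDTA plasma taken at baseline and every 60 min to 180 min. TG measured enzymatically, reported as mean ± SD.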

[10] = Kinetic aqueous solubility of the compound in PBS at pH 1.2 after 2 hrs by LC-Ms analysis; format: physicochemical; settings: read-out: Kinetic_solubility; summary of the method: as §1
[11] = target: T2, Peroxisome proliferator-activated receptor gamma (Homo sapiens, UniProt P37231); assay: Agonist activity at PPARgamma (unknown origin)
T2 sequence (P37231 whole entry): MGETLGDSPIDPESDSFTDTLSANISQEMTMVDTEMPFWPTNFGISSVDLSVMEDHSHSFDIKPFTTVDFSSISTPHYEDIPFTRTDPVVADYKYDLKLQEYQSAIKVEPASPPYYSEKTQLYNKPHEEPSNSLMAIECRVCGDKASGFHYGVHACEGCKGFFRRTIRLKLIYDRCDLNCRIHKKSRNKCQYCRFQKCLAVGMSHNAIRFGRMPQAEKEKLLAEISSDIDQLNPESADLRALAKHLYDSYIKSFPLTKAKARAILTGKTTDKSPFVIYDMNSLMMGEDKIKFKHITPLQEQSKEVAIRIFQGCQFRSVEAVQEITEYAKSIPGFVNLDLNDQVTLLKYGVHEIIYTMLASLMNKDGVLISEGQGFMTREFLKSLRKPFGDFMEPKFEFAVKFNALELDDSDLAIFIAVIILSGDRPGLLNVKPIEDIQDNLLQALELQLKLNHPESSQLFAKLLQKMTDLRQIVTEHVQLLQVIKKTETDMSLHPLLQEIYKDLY
Summary of the method: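 Single agonist-mode profiling at ten concentrations against FXR, PPARα, PPARγ and RXRα, run as an outside screening service.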

Question: Which solubility kinetic at 2 h [1] does the source give for `Cc1ccc(NC(=O)c2cc(-n3cc4ccc(C(=O)O)cc4n3)ccc2N2CCCCC2)cc1` here?
Answer: < 2 µM

Question: And the Activity [2]?
Answer: inactive

Question: And the Activity [3]?
Answer: 16%

Question: What about the Activity [4] of the same compound?
Answer: 75.6%

Question: And the Papp B→A at 10 µM [5]?
Answer: 31 ×10⁻⁶ cm/s

Question: What about the Fu [6] of the same compound?
Answer: < 0.01%

Question: And the remaining at 4 h [7]?
Answer: 96%

Question: What about the half-life at 1 µM [8] of the same compound?
Answer: > 1.33 h

Question: And the hepatocyte CLint at 1 µM [9]?
Answer: 12 µL/min/1e6 cells

Question: And the Activity (Mus musculus)?
Answer: Active

Question: And the solubility kinetic at 2 h [10]?
Answer: < 2 µM

Question: And the pEC50 [11]?
Answer: < 4.00

Source: ChEMBL document CHEMBL3745639, “Structure-activity relationships for lipoprotein lipase agonists that lower plasma triglycerides in vivo” (Eur J Med Chem, 2015)
